The text below walks through data of ChEMBL document CHEMBL3351505, “Ultrasound-assisted synthesis of novel 1,2,3-triazoles coupled diaryl sulfone moieties by the CuAAC reaction, and biological evaluation of them as antioxidant and antimicrobial agents” (Eur J Med Chem, 2014).

In brackets after ≈: the same amount, converted by molar mass. Activity calls are given as the source filed them.

The subject of data set [1] is Escherichia coli. Briefly: Antibacterial activity against Escherichia coli ATCC 25922 using 100 uL of test compound after 24 hrs by agar well diffusion method. The class given is functional. An outline of the steps: (§1)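 Agar well diffusion. Nutrient agar was spread with bacterial suspension at 1×10⁸ CFU/mL, and 10 mm wells were cut. Wells were loaded with compound solution made at 200 mg per 1 mL DMSO. Plates were incubated 24 h at 37 °C and inhibition zones were measured. DMSO served as the negative control.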
Background: In agar diffusion tests the substance spreads into inoculated agar from a disc or well.

Data set [2] deals with Priestia megaterium. As to the kind of experiment: Antibacterial activity against Bacillus megaterium ATCC 9885 after 24 hrs by two fold serial dilution method. It is filed as functional.
Data set [3] has as its system Candida albicans. As to the kind of experiment: Antifungal activity against Candida albicans NRRL Y-477 after 48 hrs by two fold serial dilution method. The class given is functional. An outline of the steps:
(§2)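 Two-fold serial broth dilution in a suitable broth, run only on compounds giving inhibition zones of at least 16 mm. Final concentrations were […]. Each 5 mL received 0.1 mL inoculum and was incubated 48 h at 28 °C. MIC was the lowest concentration without growth.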

For data set [4], the system named is Candida albicans. As to the kind of experiment: Antifungal activity against Candida albicans NRRL Y-477 using 100 uL of test compound after 48 hrs by agar well diffusion method. The class given is functional. In outline: (§3)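 Agar well diffusion. Sabouraud dextrose agar was spread with yeast or fungal suspension at 1×10⁶ CFU/mL, and 10 mm wells were cut. Wells were loaded with compound solution made at 200 mg per 1 mL DMSO. Plates were incubated 48 h at 28 °C and inhibition zones were measured. DMSO served as the negative control.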

For data set [5], the system named is Klebsiella pneumoniae. Briefly: Antibacterial activity against Klebsiella pneumoniae ATCC 13883 using 100 uL of test compound after 24 hrs by agar well diffusion method. It is filed as functional. In outline:
as §1

Data set [6] relates to Saccharomyces cerevisiae. Briefly: Antifungal activity against Saccharomyces cerevisiae using 100 uL of test compound after 48 hrs by agar well diffusion method. It is filed as functional. In outline:
as §3

The test system of data set [7] is Micrococcus luteus. Briefly: Antibacterial activity against Sarcina lutea after 24 hrs by two fold serial dilution method. It is filed as functional.
The subject of data set [8] is Pseudomonas aeruginosa. As to the kind of experiment: Antibacterial activity against Pseudomonas aeruginosa ATCC 27953 using 100 uL of test compound after 24 hrs by agar well diffusion method. It is filed as functional. An outline of the steps:
as §1

In data set [9] the test system is Aspergillus niger. As to the kind of experiment: Antifungal activity against Aspergillus niger using 100 uL of test compound after 48 hrs by agar well diffusion method. The class given is functional. An outline of the steps:
as §3

For data set [10], the system named is Pseudomonas aeruginosa. Briefly: Antibacterial activity against Pseudomonas aeruginosa ATCC 27953 after 24 hrs by two fold serial dilution method. The class given is functional.
In data set [11] the test system is Staphylococcus aureus. Briefly: Antibacterial activity against Staphylococcus aureus ATCC 29213 after 24 hrs by two fold serial dilution method. It is filed as functional.
Data set [12] relates to Bacillus subtilis. As to the kind of experiment: Antibacterial activity against Bacillus subtilis ATCC 6633 after 24 hrs by two fold serial dilution method. The class given is functional.
Data set [13] is described as follows: Antioxidant activity assessed as DPPH free radical scavenging activity by spectrophotometric assay. It is filed as physicochemical. An outline of the steps: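 Sample solutions at several concentrations were added to 0.004% DPPH in methanol and incubated 60 min in the dark. Absorbance was read at 517 nm against a blank. Inhibition % = (A_blank − A_sample)/A_blank × 100, where the control contained all reagents except the test compound.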
(Loss of DPPH colour is used to gauge radical scavenging.)

The test system of data set [14] is Klebsiella pneumoniae. As to the kind of experiment: Antibacterial activity against Klebsiella pneumoniae ATCC 13883 after 24 hrs by two fold serial dilution method. It is filed as functional.
Data set [15] has as its system Priestia megaterium. Briefly: Antibacterial activity against Bacillus megaterium ATCC 9885 using 100 uL of test compound after 24 hrs by agar well diffusion method. It is filed as functional. In outline:
as §1

Data set [16] deals with Micrococcus luteus. Briefly: Antibacterial activity against Sarcina lutea using 100 uL of test compound after 24 hrs by agar well diffusion method. It is filed as functional. In outline: as §1
Data set [17] deals with Escherichia coli. Briefly: Antibacterial activity against Escherichia coli ATCC 25922 after 24 hrs by two fold serial dilution method. It is filed as functional. Conditions: ATCC 25922, 24 h.
Data set [18] relates to Aspergillus niger. As to the kind of experiment: Antifungal activity against Aspergillus niger after 48 hrs by two fold serial dilution method. The class given is functional. In outline: as §2
Data set [19] has as its system Staphylococcus aureus. As to the kind of experiment: Antibacterial activity against Staphylococcus aureus ATCC 29213 using 100 uL of test compound after 24 hrs by agar well diffusion method. The class given is functional. In outline:
as §1

Data set [20] deals with Bacillus subtilis. As to the kind of experiment: Antibacterial activity against Bacillus subtilis ATCC 6633 using 100 uL of test compound after 24 hrs by agar well diffusion method. It is filed as functional. In outline: as §1
Data set [21] relates to Saccharomyces cerevisiae. Briefly: Antifungal activity against Saccharomyces cerevisiae after 48 hrs by two fold serial dilution method. The class given is functional. An outline of the steps:
as §2

By MIC is commonly meant the smallest concentration in the dilution series that meets the test's criterion for growth inhibition. A word on the IC50: it is the concentration needed to halve the response being measured.

As for `CC(Cc1cn(CC(=O)c2ccc(S(=O)(=O)c3ccccc3)cc2)nn1)(OCc1cn(CC(=O)c2ccc(S(=O)(=O)c3ccccc3)cc2)nn1)c1ccc(S(=O)(=O)c2ccccc2)cc1` (stereo not drawn), the “diameter of the inhibition zone (DIZ)” value is given as 17 mm in the data set on Escherichia coli [1]; 15 mm with Candida albicans [4]; 19 mm with Klebsiella pneumoniae [5]; 14 mm with Saccharomyces cerevisiae [6]; 19 mm in the data set with Pseudomonas aeruginosa [8]; 34 mm in the data set with Aspergillus niger [9]. Also, the “diameter of the inhibition zone (DIZ)” value in the data set on Priestia megaterium [15] came out at 22 mm; in the data set with Micrococcus luteus [16], 25 mm; with Staphylococcus aureus [19], 14 mm; in the data set with Bacillus subtilis [20], 14 mm. The MIC against Priestia megaterium [2] (ATCC 9885, 24 h) came to 200 µg/mL (≈ 213 µM); in the data set on Micrococcus luteus [7], 100 µg/mL (≈ 106 µM); in the data set with Pseudomonas aeruginosa [10], 200 µg/mL (≈ 213 µM); against Klebsiella pneumoniae [14] (ATCC 13883, 24 h), 200 µg/mL (≈ 213 µM); in the data set with Escherichia coli [17], 200 µg/mL (≈ 213 µM); against Aspergillus niger [18], 25 µg/mL (≈ 26.6 µM). Besides, the MIC result with Candida albicans [3], in the data set with Staphylococcus aureus [11], in the data set on Bacillus subtilis [12] and with Saccharomyces cerevisiae [21] was “inactive” in each case. In addition, the IC50 in [13] was determined as 600 µg/mL (≈ 638 µM).
As for `O=S(=O)(c1ccccc1)c1ccc(C(O)Cc2cn(Cc3ccccc3)nn2)cc1` (stereo not drawn), the “diameter of the inhibition zone (DIZ)” value amounted to 19 mm in the data set with Escherichia coli [1]; 19 mm in the data set with Candida albicans [4]; 23 mm in the data set with Klebsiella pneumoniae [5]; 17 mm in the data set with Saccharomyces cerevisiae [6]; 20 mm in the data set on Pseudomonas aeruginosa [8]; 30 mm in the data set on Aspergillus niger [9]. Further, the “diameter of the inhibition zone (DIZ)” value was 14 mm in the data set on Priestia megaterium [15], 20 mm with Micrococcus luteus [16], 19 mm in the data set on Staphylococcus aureus [19] and 17 mm in the data set on Bacillus subtilis [20]. For the same compound, in the data set on Priestia megaterium [2], the MIC result is “inactive”. Further, the MIC stood at 200 µg/mL (≈ 477 µM) in the data set on Candida albicans [3] (NRRL Y-477, 48 h); 200 µg/mL (≈ 477 µM) in the data set on Micrococcus luteus [7]; 200 µg/mL (≈ 477 µM) with Pseudomonas aeruginosa [10]; 200 µg/mL (≈ 477 µM) against Staphylococcus aureus [11] (ATCC 29213, 24 h); 200 µg/mL (≈ 477 µM) against Bacillus subtilis [12] (ATCC 6633, 24 h); 200 µg/mL (≈ 477 µM) in the data set on Klebsiella pneumoniae [14] (ATCC 13883, 24 h). Also, the MIC turned out to be 200 µg/mL (≈ 477 µM) against Escherichia coli [17], 50 µg/mL (≈ 119 µM) with Aspergillus niger [18] and 200 µg/mL (≈ 477 µM) against Saccharomyces cerevisiae [21]. For the same compound, the IC50 in data set [13] was 200 µg/mL (≈ 477 µM).
As for `CC(Cc1cn(Cc2ccccc2)nn1)(OCc1cn(Cc2ccccc2)nn1)c1ccc(S(=O)(=O)c2ccccc2)cc1` (stereo not drawn), the “diameter of the inhibition zone (DIZ)” value in the data set with Escherichia coli [1] is 18 mm; in the data set on Candida albicans [4], 16 mm; in the data set with Klebsiella pneumoniae [5], 15 mm; with Saccharomyces cerevisiae [6] it was 14 mm; with Pseudomonas aeruginosa [8], 19 mm; with Aspergillus niger [9], 34 mm. The “diameter of the inhibition zone (DIZ)” value in the data set on Priestia megaterium [15] stood at 17 mm; with Micrococcus luteus [16], 17 mm; in the data set on Staphylococcus aureus [19], 14 mm; with Bacillus subtilis [20], 14 mm. Further, the MIC with Priestia megaterium [2] (ATCC 9885, 24 h) stood at 200 µg/mL (≈ 331 µM); in the data set on Candida albicans [3] (NRRL Y-477, 48 h) it was 200 µg/mL (≈ 331 µM); against Micrococcus luteus [7], 200 µg/mL (≈ 331 µM); against Pseudomonas aeruginosa [10], 200 µg/mL (≈ 331 µM); against Escherichia coli [17] it was 200 µg/mL (≈ 331 µM); against Aspergillus niger [18], 25 µg/mL (≈ 41.3 µM). In addition, the MIC entry with Staphylococcus aureus [11], in the data set with Bacillus subtilis [12], with Klebsiella pneumoniae [14] and in the data set on Saccharomyces cerevisiae [21] was “inactive” throughout. For the same compound, the IC50 in [13] came out at 600 µg/mL (≈ 992 µM).
